Published values of several laboratories.
Each line is one published result; the experiments were not run side by side.
Target: Cyclin-dependent kinase-like 1 (CDKL1, Homo sapiens, UniProt Q00532)

SMILES | effect on | method | tested at | remaining binding
Cc1cc(-n2nc(Cc3cc(F)cc(C(F)(F)F)c3)nc2C)ccc1C(N)=O | cell-free assay | competition with immobilised ligand | 1 µM | 71%
c1cnn2ncc(-c3ccnc(N4CCC45COC5)n3)c2c1 | binding |  | 1 µM | 59%
O=C(NCC1CCOCC1)c1n[nH]cc1NC(=O)c1c(F)cccc1F | binding | competition with immobilised ligand | 1 µM | 77%
C[C@@H](c1ccc(-n2cnc3c(N)ncnc32)cc1)N1CCc2nn(C)c(Cc3ccccc3)c2C1=O | binding | competition with immobilised ligand | 0.1 µM | 58%
C[C@H]1CCN(c2nccc(-c3cnn4ncccc34)n2)C1 | binding |  | 1 µM | 62%
COc1cnc(Nc2cccc(S(N)(=O)=O)c2)nc1N1CCN(c2ccccc2)C(=O)C1 | binding | competition with immobilised ligand | 1 µM | 92%
C[C@@H](c1cccc(C#N)c1)n1cc(Cl)cc(C(N)=O)c1=N | binding | competition with immobilised ligand | 1 µM | 100%
CN(C)c1ncc(F)c(-c2cnn3ncccc23)n1 | binding |  | 1 µM | 100%
CNCc1ccccc1-c1csc([C@@H](C)Nc2nc(C)nc3cc(OC)c(OC)cc23)c1 | cell-free assay | competition with immobilised ligand | 1 µM | 93%
Cc1cnc(Nc2ccc(C(=O)N3CCC(N4CCCC4)CC3)cc2)nc1-c1cc2ccccc2s1 | binding | competition with immobilised ligand | 1 µM | 50%
CN(CCCC(F)(F)F)c1nccc(-c2cnn3ncccc23)n1 | binding |  | 1 µM | 83%
O=C1NC(c2ccccn2)Sc2ccccc21 (centres unmarked) | cell-free assay | competition with immobilised ligand | 1 µM | 75%
O=C(c1ccc(Nc2nccc(-c3cc4ccccc4s3)n2)cc1)N1CCC(N2CCCC2)CC1 | binding | competition with immobilised ligand | 1 µM | 71%
Nc1ncc2c(n1)-c1c([nH]c3ccc(C#CC4CC4)cc13)CCCC2 | binding | competition with immobilised ligand | 1 µM | 81%
N[C@H]1CCN(c2nccc(-c3cnn4ncccc34)n2)C1 | binding |  | 1 µM | 80%
CCS(=O)(=O)c1cc2cc(C[C@](O)(CC(C)(C)c3ccc(F)cc3C(N)=O)C(F)(F)F)[nH]c2cn1 | cell-free assay | competition with immobilised ligand | 1 µM | 81%
COc1ccnn2ncc(-c3ccnc(N(C)C)n3)c12 | binding |  | 1 µM | 87%
COc1cnc(Nc2cccc(S(N)(=O)=O)c2)nc1N1CCN(c2ccccc2)CC1 | binding | competition with immobilised ligand | 1 µM | 86%
CC(=O)Nc1c(C(C)=O)c(=O)n(C)c2nc(-c3ccc(Cl)cc3Cl)c(-c3ccc(Cl)cc3)cc12 | cell-free assay | competition with immobilised ligand | 1 µM | 100%
O=C(c1ccc(Nc2ncc(Cl)c(-c3cc4ccccc4s3)n2)cc1)N1CCC(N2CCCC2)CC1 | binding | competition with immobilised ligand | 1 µM | 51%
